# Bioassay records from PubChem BioAssay.
# OX1R antag-1 – human HCRTR1 antagonism | inhibition, % at 5 µM | 330,000 compounds, 0.43% hits | AID 434989 | CHO/OX1R cells, Fluo-8 calcium fluorescence, orexin A;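 active means inhibition above its plate's threshold, mean inhibition of all tested compounds on the plate plus 3 SD, cut at about 37% in these data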;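 further: 0% = orexin A challenge wells and 100% = SB-334867-A antagonist wells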
# Target sequence (O43613 whole entry, looked up): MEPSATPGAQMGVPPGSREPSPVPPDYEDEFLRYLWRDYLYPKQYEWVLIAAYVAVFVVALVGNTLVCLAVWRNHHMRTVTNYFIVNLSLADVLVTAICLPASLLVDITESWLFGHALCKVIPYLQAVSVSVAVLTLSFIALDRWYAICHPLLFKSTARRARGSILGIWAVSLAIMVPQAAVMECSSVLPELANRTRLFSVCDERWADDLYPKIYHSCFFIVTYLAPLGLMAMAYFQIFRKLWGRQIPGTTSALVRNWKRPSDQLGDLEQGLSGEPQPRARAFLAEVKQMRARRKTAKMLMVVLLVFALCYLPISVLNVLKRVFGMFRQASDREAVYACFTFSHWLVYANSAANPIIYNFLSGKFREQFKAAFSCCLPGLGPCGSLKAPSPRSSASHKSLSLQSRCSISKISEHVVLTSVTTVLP
# GPR7 antagonist – human neuropeptides B/W receptor 1 antagonism; P48145; GPR7-expressing cells, fluorescence antagonist assay; inhibition, % at 4.4 µM; 290,000 compounds, 1.1% hits; AID 1861; in the data active means inhibition above about 16%, passing the limit was not always enough;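 further: cells stimulated with the agonist NPW; 0% = agonist with vehicle and 100% = vehicle without agonist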
# CHO parental Ca – counter-screen for OX1R antagonists: effect in parental CHO cells. parental CHO-K1, ATP-induced calcium, Fluo-8 fluorescence. inhibition, % at 5.6 µM. 330,000 compounds, 0.63% hits. AID 463079;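 active means inhibition above that plate's mean sample inhibition plus 3 SD, cut at about 26% in these data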;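 further: 0% = ATP-challenged DMSO wells and 100% = DMSO wells without ATP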
#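 Test system: untransfected parental CHO cell line; also added: ATP stimulus; dosing: 5.6 µM, single dose; signal: calcium-sensitive Fluo-8 fluorescence; measure: percent inhibition of ATP-evoked calcium rise, normalized to controls; benchmarks: low control ATP plus DMSO, high control DMSO only; replication: one well per compound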
# OX1R antag-2 – blocks the human orexin 1 receptor; inhibition, % at 6.6 µM; 330,000 compounds, 1.8% hits; OX1R-expressing cells, FRET antagonist read-out; O43613; in the data active means inhibition mostly above about 38%, no sharp cut-off; inactive means mostly below about 40%;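 further: 0% = agonist challenge alone and 100% = reference antagonist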
# TAAR1 agonist – agonists of human TAAR1 | Q96RJ0 | CHO RD-HGA16 TAAR1, Fluo-8 calcium fluorescence; vehicle wells 0%, saturating PEA agonist 100% | activation, % at 3 µM | 360,000 compounds, 0.99% hits;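 active means activation above the mean activation of all test compounds in the run plus 3 SD, cut at about 38% in these data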
#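 System: CHO RD-HGA16 cells carrying human TAAR1 plus Gα16; Incubation: 17-24 h seeding, 75 min 37 °C dye, 30 min RT; Measured by: Fluo-8 fluorescence, 5 s baseline then 140 s kinetic read; Control set: DMSO and PEA EC100; Replication: single well for each compound.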
# TAAR1 antagonist – antagonists of human TAAR1 | inhibition, % at 3 µM | CHO RD-HGA16 TAAR1, Fluo-8 calcium fluorescence, antagonist | Q96RJ0 | 360,000 compounds, 1.5% hits;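 active means inhibition above a per-plate cutoff, the mean inhibition of test compounds on that plate plus 3 SD, cut at about 49% in these data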;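 further: 0% = DMSO plus EC80 beta-PEA response and 100% = DMSO alone without agonist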
#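 System: RD-HGA16 CHO cells with stable hTAAR1 and Gα16 | Probe or stimulus: EC80 β-phenethylamine stimulus | Dosing: 3 µM, single point | Times: Dye loading 75 min at 37 °C, then 30 min room temperature | Measured by: Fluo-8 calcium-sensitive fluorescence | Read-out basis: % inhibition of agonist calcium response | Replicates: n of 1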
# Numbers without * were called inactive; nt = no result given. In the library only some 4.5% were active in any assay of this set; here they are far more common.
SMILES,OX1R antag-1,GPR7 antagonist,CHO parental Ca,OX1R antag-2,TAAR1 agonist,TAAR1 antagonist
CCc1nc(Nc2ccccc2F)c2oc3ccccc3c2n1,-31,-10,-30,44*,12,-9
N#CC(CCc1ccccc1[N+](=O)[O-])(CCc1ccccc1[N+](=O)[O-])C(N)=O,nt,nt,nt,nt,19,29
COc1ccc2c(c1)C(C)=CC(C)(C)N2S(=O)(=O)c1ccc(Br)cc1,-12,29*,-6,4,0,10
O=[N+]([O-])C(/C=C(\Cl)[N+](=O)[O-])=C(N1CCCCC1)N1CCCCC1,-21,2,-16,64*,6,10
CC(=O)N(c1ccc2oc(=O)sc2c1)S(=O)(=O)c1ccccc1,-13,-8,3,17,2,7
Cc1ccc(-c2noc(CSc3nnnn3C3CCCCC3)n2)cc1,-16,-18,38*,10,0,-22
O=C(CN1C(=O)C(=O)c2ccccc21)OCN1C(=O)c2ccccc2C1=O,-10,-6,-8,44*,0,-16
CCc1nnc(NS(=O)(=O)c2ccc(NC(=S)NC(=O)/C=C/c3ccc(C(C)C)cc3)cc2)s1,36,-16,44*,20,nt,nt
CCOC(=O)C1CCN(C(=O)COc2cc(C)c(Br)cc2C)CC1,50*,9,54*,54,6,27
Cc1nn(-c2ccccc2)c(C)c1/C=N/NC(=O)c1cc(-c2cccc3ccccc23)n[nH]1,-19,-18,-11,10,3,33
CCOC(=O)c1c(C)[nH]c2c1cc(O)c1ccccc12,-8,4,2,43*,5,10
O=C(Nc1ccc(S(=O)(=O)Nc2ccccc2)cc1)c1ccc(CN2CCOCC2)cc1,20,50*,5,22,15,43
O=C(Nc1ncccn1)c1ccc([N+](=O)[O-])o1,1,-5,-14,41*,8,0
Cc1ccccc1NC(=O)c1ccc([N+](=O)[O-])o1,-4,-8,4,70*,1,6
COc1ccc(OC)c(NC(=O)C(C)OC(=O)c2cc3ccccc3[nH]2)c1 (centres undefined),nt,nt,nt,nt,0,21
O=C(NCCO)Nc1ccc2nc(-c3ccco3)c(-c3ccco3)nc2c1,-116,-3,-8,100*,nt,nt
Cc1c(NC(=O)c2cc(-c3ccc(F)cc3)on2)c(=O)n(-c2ccccc2)n1C,-25,-13,-13,18,6,-7
Cc1ccc([C@H]2C(C(=O)O)=CC[C@@H](c3ccc(C)cc3)N2S(=O)(=O)c2ccc(C)cc2)cc1,-1,nt,-34,41*,1,-5
CC1(Oc2ccc3ccccc3c2)CCN(Cc2ccc(OC(F)(F)F)cc2)C1 (centres undefined),nt,nt,nt,nt,-1,-16
O=C(Cc1ccc(Cl)c(Cl)c1)N1CCOCC1,8,4,-12,-16,1,-3
CCOC(=O)c1ccc(NC(=O)c2ccc(NC(=O)c3ccccc3)cc2)cc1,-21,-12,-10,10,-2,17
Cc1nn(-c2ccccc2)c(C)c1/C=N/n1c(-c2ccc(Cl)cc2)n[nH]c1=S,-3,-2,-9,3,3,3
CCCNC(=O)c1ccc(-c2nc3ccccc3s2)s1,9,2,-9,61*,2,13
CCC(NC(=O)Nc1nnc(C(F)(F)F)s1)(C(F)(F)F)C(F)(F)F,65*,29*,81*,60*,15,-5
O=C(Nc1ccc(Cl)c(Cl)c1)c1ccc(Cl)c(Cl)c1,40*,14,59*,92*,5,37
SMILES,OX1R antag-1,GPR7 antagonist,CHO parental Ca,OX1R antag-2,TAAR1 agonist,TAAR1 antagonist
Cc1c(C(=O)NCc2ccc(F)cc2)sc(=O)n1Cc1ccc(C(=O)c2ccccc2)cc1,nt,nt,nt,nt,1,54*
CCOC(=O)C1=C(C)NC2=C(C(=O)CC(c3cccs3)C2)C1c1cccs1 (centres undefined),-21,0,2,0,8,18
O=C(O)[C@H](Cc1ccccc1)N1Cc2ccccc2C1=O,1,-7,3,14,0,-14
Cc1cc(N2CCNC[C@@H]2C)ccc1N1CCS(=O)(=O)CC1,nt,nt,nt,nt,0,-7
COc1cc(NC(=O)COc2ccccc2[N+](=O)[O-])ccc1NC(=O)c1cccs1,nt,-9,nt,nt,3,-14
N#CC(c1c(Cl)cccc1N1CCCCC1)N1CCCCC1 (centres undefined),nt,nt,nt,nt,0,-4
CC(=O)OCC(COC(C)=O)(CN1C(=O)c2ccccc2C1=O)CN1C(=O)c2ccccc2C1=O,nt,nt,nt,nt,1,-10
CC(C)NC(=O)C1(C)CCN1C(=O)C1(c2ccccc2)CC1 (centres undefined),nt,nt,nt,nt,1,-7
COCCN1C(=O)CCC1(C)C(=O)NC1CCCC1 (centres undefined),nt,nt,nt,nt,2,-5
COc1ccccc1OCC(=O)NNC(=O)Nc1ccccc1,5,nt,-21,-3,3,-9
O=C(c1ccc(Cl)c(S(=O)(=O)N2CCCCCC2)c1)N1CCN(c2ccccn2)CC1,-6,21*,-13,9,15,33
CCOC(=O)C1CCCN(S(=O)(=O)c2ccc(S(=O)(=O)N(CC)CC)cc2)C1 (centres undefined),47*,8,51*,46,5,28
O=S(=O)(c1ccccc1)N1CCN(c2ccnc3cc(Cl)ccc23)CC1,38,11,89*,29,6,39
CCOC(=O)[C@@H]1[C@H]2COc3cc(OC)ccc3[C@H]2N2C(=O)N(c3ccc(C(F)(F)F)cc3)C(=O)[C@]12C,31,nt,50*,20,7,26
O=C1c2ccccc2S(=O)(=O)c2cc(C(=O)N3CCC(O)CC3)ccc21,-3,nt,1,75*,4,-5
CC(=O)N1CCOc2ccc(S(=O)(=O)Nc3cccc(C)c3)cc21,-19,1,-12,10,4,-8
Cc1cccc(OCc2n(CC(=O)OC3CC(C)CCC3C(C)C)c3ccccc3[n+]2C)c1 (centres undefined),48*,61*,51*,6,nt,nt
Cc1nc2nc[nH]n2c(=O)c1NS(=O)(=O)c1ccc([N+](=O)[O-])cc1,-8,-18,-9,44*,5,6
Cc1ccc(C(=O)Nc2ccccc2C(=O)NC(Cc2ccccc2)C(=O)O)cc1 (centres undefined),-5,9,-11,7,2,7
CNc1nc(-c2ccc3c(c2)CCN3C(=O)c2ccccc2F)c(C)s1,-17,-13,-6,16,-2,25
COc1ccc(/C=N/Nc2cc(C)nc(N3CCOCC3)n2)cc1,-10,8,-4,2,1,-24
